{"source": "ChEMBL document CHEMBL1821604", "about": "“Anticancer activity and cDNA microarray studies of a (RS)-1,2,3,5-tetrahydro-4,1-benzoxazepine-3-yl]-6-chloro-9H-purine, and an acyclic (RS)-O,N-acetalic 6-chloro-7H-purine” (Eur J Med Chem, 2011)", "format_in_all_cases": "functional", "key": {"HT-29 [1]": {"system": "HT-29", "assay": "Down regulation of CDH4 gene expression in human HT-29 cells at IC50 after 48 hrs by cDNA microarray technique relative to control", "how_it_was_run": "(§1)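 8 × 10⁶ cells exposed 48 h to compound at its IC50 concentration; total RNA isolated with trizol/chloroform and RNeasy columns including on-column DNase step; RNA quantified by OD 260/280; DMSO-treated cultures as control.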"}, "HT-29 [2]": {"system": "HT-29", "assay": "Down regulation of HTN1 gene expression in human HT-29 cells at IC50 after 48 hrs by cDNA microarray technique relative to control", "how_it_was_run": "(§2)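 Cells (8 × 10⁶) were cultured in DMEM with 10% heat-inactivated FBS at 37 °C under 5% CO₂. They were exposed for 48 h to compound at its IC₅₀, with DMSO-treated parallel cultures as controls (final DMSO ≤0.1% v/v). Total RNA was isolated by trizol/chloroform phase separation, RNeasy column cleanup and on-column DNase, then quantified by OD260/OD280. Expression was profiled by cDNA microarray relative to control.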"}, "HT-29 [3]": {"system": "HT-29", "assay": "Down regulation of GBP1 gene expression in human HT-29 cells at IC50 after 48 hrs by cDNA microarray technique relative to control", "how_it_was_run": "as §2"}, "HT-29 [4]": {"system": "HT-29", "assay": "Down regulation of FUT9 gene expression in human HT-29 cells at IC50 after 48 hrs by cDNA microarray technique relative to control", "how_it_was_run": "as §2"}, "HT-29 [5]": {"system": "HT-29", "assay": "Down regulation of GNRHR2 gene expression in human HT-29 cells at IC50 after 48 hrs by cDNA microarray technique relative to control", "how_it_was_run": "as §2"}, "MCF7 [6]": {"system": "MCF7", "assay": "Down regulation of C1orf131 gene expression in human MCF7 cells at IC50 after 48 hrs by cDNA microarray technique relative to control", "how_it_was_run": "as §1"}, "MCF7 [7]": {"system": "MCF7", "assay": "Upregulation of ERG gene expression in human MCF7 cells at IC50 after 48 hrs by cDNA microarray technique relative to control"}, "HT-29 [8]": {"system": "HT-29", "assay": "Down regulation of TCP10 gene expression in human HT-29 cells at IC50 after 48 hrs by cDNA microarray technique relative to control"}, "MCF7 [9]": {"system": "MCF7", "assay": "Upregulation of ABCD2 gene expression in human MCF7 cells at IC50 after 48 hrs by cDNA microarray technique relative to control"}, "MCF7 [10]": {"system": "MCF7", "assay": "Down regulation of EFHC2 gene expression in human MCF7 cells at IC50 after 48 hrs by cDNA microarray technique relative to control", "how_it_was_run": "as §2"}, "MCF7 [11]": {"system": "MCF7", "assay": "Upregulation of NRTN gene expression in human MCF7 cells at IC50 after 48 hrs by cDNA microarray technique relative to control"}, "HT-29 [12]": {"system": "HT-29", "assay": "Down regulation of LIN28 gene expression in human HT-29 cells at IC50 after 48 hrs by cDNA microarray technique relative to control", "how_it_was_run": "as §2"}, "HT-29 [13]": {"system": "HT-29", "assay": "Down regulation of PARK2 gene expression in human HT-29 cells at IC50 after 48 hrs by cDNA microarray technique relative to control"}, "HT-29 [14]": {"system": "HT-29", "assay": "Upregulation of NAV1 gene expression in human HT-29 cells at IC50 after 48 hrs by cDNA microarray technique relative to control"}, "HT-29 [15]": {"system": "HT-29", "assay": "Upregulation of CTSZ gene expression in human HT-29 cells at IC50 after 48 hrs by cDNA microarray technique relative to control"}, "MCF7 [16]": {"system": "MCF7", "assay": "Upregulation of MGC32020 gene expression in human MCF7 cells at IC50 after 48 hrs by cDNA microarray technique relative to control"}, "HT-29 [17]": {"system": "HT-29", "assay": "Upregulation of GALNT10 gene expression in human HT-29 cells at IC50 after 48 hrs by cDNA microarray technique relative to control"}, "MCF7 [18]": {"system": "MCF7", "assay": "Upregulation of NPAT gene expression in human MCF7 cells at IC50 after 48 hrs by cDNA microarray technique relative to control"}, "HT-29 [19]": {"system": "HT-29", "assay": "Down regulation of ADAMTS3 gene expression in human HT-29 cells at IC50 after 48 hrs by cDNA microarray technique relative to control", "how_it_was_run": "as §1"}, "HT-29 [20]": {"system": "HT-29", "assay": "Down regulation of MGC33637 gene expression in human HT-29 cells at IC50 after 48 hrs by cDNA microarray technique relative to control"}, "HT-29 [21]": {"system": "HT-29", "assay": "Down regulation of ARL10B gene expression in human HT-29 cells at IC50 after 48 hrs by cDNA microarray technique relative to control", "how_it_was_run": "as §1"}, "HT-29 [22]": {"system": "HT-29", "assay": "Down regulation of FUS gene expression in human HT-29 cells at IC50 after 48 hrs by cDNA microarray technique relative to control", "how_it_was_run": "as §2"}, "MCF7 [23]": {"system": "MCF7", "assay": "Down regulation of RHAG gene expression in human MCF7 cells at IC50 after 48 hrs by cDNA microarray technique relative to control"}, "HT-29 [24]": {"system": "HT-29", "assay": "Down regulation of PP1201 gene expression in human HT-29 cells at IC50 after 48 hrs by cDNA microarray technique relative to control"}, "HT-29 [25]": {"system": "HT-29", "assay": "Down regulation of FLOT1 gene expression in human HT-29 cells at IC50 after 48 hrs by cDNA microarray technique relative to control", "how_it_was_run": "as §2"}, "HT-29 [26]": {"system": "HT-29", "assay": "Down regulation of BENE gene expression in human HT-29 cells at IC50 after 48 hrs by cDNA microarray technique relative to control", "how_it_was_run": "as §1"}, "HT-29 [27]": {"system": "HT-29", "assay": "Down regulation of ANP32C gene expression in human HT-29 cells at IC50 after 48 hrs by cDNA microarray technique relative to control", "how_it_was_run": "as §1"}, "HT-29 [28]": {"system": "HT-29", "assay": "Down regulation of SOCS4 gene expression in human HT-29 cells at IC50 after 48 hrs by cDNA microarray technique relative to control"}, "HT-29 [29]": {"system": "HT-29", "assay": "Upregulation of C1orf24 gene expression in human HT-29 cells at IC50 after 48 hrs by cDNA microarray technique relative to control"}, "HT-29 [30]": {"system": "HT-29", "assay": "Down regulation of AQP3 gene expression in human HT-29 cells at IC50 after 48 hrs by cDNA microarray technique relative to control", "how_it_was_run": "as §1"}, "HT-29 [31]": {"system": "HT-29", "assay": "Down regulation of FLJ23436 gene expression in human HT-29 cells at IC50 after 48 hrs by cDNA microarray technique relative to control", "how_it_was_run": "as §2"}, "MCF7 [32]": {"system": "MCF7", "assay": "Upregulation of X77737 gene expression in human MCF7 cells at IC50 after 48 hrs by cDNA microarray technique relative to control"}, "HT-29 [33]": {"system": "HT-29", "assay": "Down regulation of MDGA1 gene expression in human HT-29 cells at IC50 after 48 hrs by cDNA microarray technique relative to control"}, "HT-29 [34]": {"system": "HT-29", "assay": "Down regulation of SFRS5 gene expression in human HT-29 cells at IC50 after 48 hrs by cDNA microarray technique relative to control"}, "HT-29 [35]": {"system": "HT-29", "assay": "Down regulation of ZFYVE9 gene expression in human HT-29 cells at IC50 after 48 hrs by cDNA microarray technique relative to control"}, "HT-29 [36]": {"system": "HT-29", "assay": "Down regulation of DNAJC7 gene expression in human HT-29 cells at IC50 after 48 hrs by cDNA microarray technique relative to control", "how_it_was_run": "as §2"}, "HT-29 [37]": {"system": "HT-29", "assay": "Down regulation of HBZ gene expression in human HT-29 cells at IC50 after 48 hrs by cDNA microarray technique relative to control", "how_it_was_run": "as §2"}, "HT-29 [38]": {"system": "HT-29", "assay": "Down regulation of TMED9 gene expression in human HT-29 cells at IC50 after 48 hrs by cDNA microarray technique relative to control"}}, "data": [{"smiles": "COC(CN(c1ccccc1CO)S(=O)(=O)c1ccccc1[N+](=O)[O-])n1cnc2ncnc(Cl)c21", "note": "(racemic)", "values": [{"measurement": "fold change (FC)", "setting": "HT-29 [1]", "result": -2.22}, {"measurement": "fold change (FC)", "setting": "HT-29 [2]", "result": -2.1}, {"measurement": "fold change (FC)", "setting": "HT-29 [3]", "result": -2.47}, {"measurement": "fold change (FC)", "setting": "HT-29 [4]", "result": -2.25}, {"measurement": "fold change (FC)", "setting": "HT-29 [5]", "result": -2.03}, {"measurement": "fold change (FC)", "setting": "MCF7 [6]", "result": -2.26}, {"measurement": "fold change (FC)", "setting": "MCF7 [7]", "result": 2}, {"measurement": "fold change (FC)", "setting": "HT-29 [8]", "result": -2.75}, {"measurement": "fold change (FC)", "setting": "MCF7 [9]", "result": 2.25}, {"measurement": "fold change (FC)", "setting": "MCF7 [10]", "result": -2.27}, {"measurement": "fold change (FC)", "setting": "MCF7 [11]", "result": 4.22}, {"measurement": "fold change (FC)", "setting": "HT-29 [12]", "result": -2.02}, {"measurement": "fold change (FC)", "setting": "HT-29 [13]", "result": -2.96}, {"measurement": "fold change (FC)", "setting": "HT-29 [14]", "result": 2.06}, {"measurement": "fold change (FC)", "setting": "HT-29 [15]", "result": 2.23}, {"measurement": "fold change (FC)", "setting": "MCF7 [16]", "result": 2.09}, {"measurement": "fold change (FC)", "setting": "HT-29 [17]", "result": 3.5}, {"measurement": "fold change (FC)", "setting": "MCF7 [18]", "result": 2.68}, {"measurement": "fold change (FC)", "setting": "HT-29 [19]", "result": -2.43}]}, {"smiles": "O=C(OCC1c2ccccc2-c2ccccc21)N1CC(n2cnc3c(Cl)ncnc32)OCc2ccccc21", "note": "(racemic)", "values": [{"measurement": "fold change (FC)", "setting": "HT-29 [20]", "result": -2.25}, {"measurement": "fold change (FC)", "setting": "HT-29 [21]", "result": -2.27}, {"measurement": "fold change (FC)", "setting": "HT-29 [22]", "result": -2.99}, {"measurement": "fold change (FC)", "setting": "MCF7 [23]", "result": -6.26}, {"measurement": "fold change (FC)", "setting": "HT-29 [24]", "result": -2.04}, {"measurement": "fold change (FC)", "setting": "HT-29 [25]", "result": -2.19}, {"measurement": "fold change (FC)", "setting": "HT-29 [26]", "result": -2.14}, {"measurement": "fold change (FC)", "setting": "HT-29 [27]", "result": -2.81}, {"measurement": "fold change (FC)", "setting": "HT-29 [28]", "result": -2}, {"measurement": "fold change (FC)", "setting": "HT-29 [29]", "result": 2.44}, {"measurement": "fold change (FC)", "setting": "HT-29 [30]", "result": -2.53}, {"measurement": "fold change (FC)", "setting": "HT-29 [31]", "result": -2.2}, {"measurement": "fold change (FC)", "setting": "MCF7 [32]", "result": 3.11}, {"measurement": "fold change (FC)", "setting": "HT-29 [33]", "result": -3.92}, {"measurement": "fold change (FC)", "setting": "HT-29 [34]", "result": -2.06}, {"measurement": "fold change (FC)", "setting": "HT-29 [35]", "result": -2.52}, {"measurement": "fold change (FC)", "setting": "HT-29 [36]", "result": -2.2}, {"measurement": "fold change (FC)", "setting": "HT-29 [37]", "result": -2.84}, {"measurement": "fold change (FC)", "setting": "HT-29 [38]", "result": -3.95}]}]}
